Paper PMC6697428 (SLAS discovery : advancing life sciences R & D, 2018)
Where two headings read alike, the source gives them in different places.

Columns and labels:
[1] = test system: THP-1 cells; assay: MTT cell viability assay; type: cell-based, human; conditions: for relative viability (MTT): 5 μM compound, overnight, relative to vehicle control (0.5% DMSO)
How it was run: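 THP-1 cells in 96-well plates were exposed to test compound at 5 μM for 18 h. MTT (0.5 mg/ml in assay media) was then added for 4–6 h. Cells were lysed overnight in 15% w/v SDS with 0.12% v/v 12N HCl. Absorbance was read at 570 nm against a 650 nm reference and expressed relative to vehicle (0.5% DMSO) wells.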

[2] = test system: STAT1 phosphorylation in THP-1 cells; assay: Immunoblot of STAT1 phosphorylation after IFN-α; type: cell-based, human; conditions: 1 μM compound pre-treatment 12 h, then IFN-α
[3] = test system: human THP-1 cells; assay: q-PCR of ISG15 and ISG56 gene expression in THP-1 cells; type: cell-based; conditions: 1 μM compound, 1000 U/mL IFN-α, 8 h, compared to vehicle
[4] = test system: murine bone marrow derived dendritic cells; type: cell-based, mouse; conditions: 5 μM compound in presence of IFN-α, compared to IFN-α alone
[5] = test system: ISG15 in THP-1 cells; assay: Immunoblot of IFN-α induced ISG15 protein expression; type: cell-based, human; conditions: 24 h
[6] = test system: ISRE-bla THP-1 cells; assay: ISRE-bla THP-1 FRET reporter assay for prolonged IFN-α induced ISRE activation; type: cell-based, human

SMILES	relative viability (MTT) ([1]; 5 µM)	relative viability (MTT) ([1]; listed as Belinostat, 5 µM)	level of p-STAT1 after 30 minutes ([2]; 30 minutes)	level of p-STAT1 at 6 h post stimulation ([2]; 6 h)	increase in gene expression for both ISG15 and ISG56 [3] [fold]	mRNA expression of Isg56, Isg15, Ifi2712a, Irf7, Ifi16 [4]	mRNA expression of Isg56, Isg15, Ifi2712a, Irf7, Ifi16 ([4]; listed as KX2–391)	relative viability (MTT) [1]	% relative viability, dose response cytotoxicity ([1]; absence of IFN-α, dose response starting with 50 μM) [%]	levels of IFN-α induced ISG15 protein ([5]; 1 μM compound with IFN-α)	amounts of ISG15 protein without IFN-α ([5]; compound alone)	FRET ratio in the absence of exogenous interferon ([6]; no IFN-α, even at higher concentrations of the compounds)	EC50 ([6]; read-out: relative EC50 (ISRE activity), with 100 U/mL IFN, 16 h) [nM]
O=C(/C=C/c1cccc(S(=O)(=O)Nc2ccccc2)c1)NO [Compound 26, belinostat]	toxic	relatively toxic	–	–	–	–	–	–	–	–	–	–	–
O=C(Cc1ccc(-c2ccc(OCCN3CCOCC3)cc2)cn1)NCc1ccccc1 [Compound 24, KX2–391]	–	–	elevated	minimal residual effect	~2	significantly increased	increased	without significant toxicity	> 75	increased	did not increase	no increase	1640
